Experimental data published in ChEMBL document CHEMBL1132632, “Conformational and quantitative structure-activity relationship study of cytotoxic 2-arylidenebenzocycloalkanones” (J Med Chem, 1999).
Starred links: 1 amine or outer side, 2 acyl side, 3 side chain; linkers in the order of their positions; H or OH if unused. Positions of bridges follow the written chain, without caps; N, C: chain ends. Non-standard residues stand in square brackets, D forms with d. Residues, ends and D or L forms follow the SMILES beside them. Chains are numbered I, II in the order given. Actinocin(1to9) = Cc1c2oc3c(C)ccc(C(=O)[*:2])c3nc-2c(C(=O)[*:1])c(N)c1=O; NMeV = CN[C@H](C(=O)O)C(C)C; Sar = CNCC(=O)O

Experiments:
[1] = system: CCRF-CEM; experiment: Inhibitory activity was tested against CEM cells; type: functional, cell-based; settings: Homo sapiens
[2] = system: P388; experiment: Inhibitory activity was tested against P388 cells; type: functional, cell-based; settings: Mus musculus
[3] = system: MOLT-4; experiment: Average potency against Molt4/C8cells; type: functional, Homo sapiens
[4] = system: Tumor Cell line; experiment: Tested against human tumor cell lines, mean graph mid point values(MG MID) are determined.; type: functional
Summary of the method: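 Panel of about 55 human tumor cell lines from nine cancer types: leukemia, melanoma, non-small-cell lung, colon, CNS, ovarian, renal, prostate and breast. Compounds were tested from 10⁻⁴ to 10⁻⁸ M, and the 50% growth-inhibitory concentration was found for each line.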

[5] = system: CCRF-CEM; experiment: Average potency against CEM cells; type: functional, Homo sapiens
[6] = system: MOLT-4; experiment: Inhibitory activity was tested against Molt4/C8 cells; type: functional, cell-based; settings: Homo sapiens
[7] = system: L1210; experiment: Inhibitory activity was tested against L1210 cells; type: functional, cell-based; settings: Mus musculus
[8] = system: P388; experiment: Average potency against P388 cells; type: functional, Mus musculus
[9] = system: L1210; experiment: Average potency against L1210 cells; type: functional, Mus musculus
[10] = system: Jurkat; experiment: (§1) Inhibitory concentration against Human Jurkat T cells; type: functional
[11] = system: Jurkat; experiment: (§2) IC80 concentrations of the compounds were used in determining the inhibition of RNA synthesis using Jurkat T cells.; type: functional, Homo sapiens
[12] = system: Jurkat; experiment: (§3) IC80 concentrations of the compounds were used in determining the inhibition of protein synthesis using Jurkat T cells.; type: functional, Homo sapiens
[13] = system: Jurkat; experiment: as §1; type: functional, cell-based
[14] = system: Tumor Cell line; experiment: as §2; type: functional, Homo sapiens
[15] = system: Tumor Cell line; experiment: as §3; type: functional, Homo sapiens
[16] = system: Tumor Cell line; experiment: as §1; type: functional
Summary of the method: (§4)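 Human Jurkat T cells were exposed to compounds for 48 h. Viability was scored by nigrosin dye exclusion in place of trypan blue. IC50 and IC80 were derived from these counts.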

[17] = system: Tumor Cell line; experiment: as §1; type: functional, cell-based; summary of the method: as §4

Compound	IC50 [1] [µM]	IC50 [2] [µM]	AP [3] [µM]	MG MID [4] [µM]	AP [5] [µM]	IC50 [6] [µM]	IC50 [7] [µM]	AP [8] [µM]	AP [9] [µM]	IC80 [10] [µM]	Inhibition [11] [%]	Inhibition [12] [%]	IC50 [13] [µM]	Inhibition [14] [%]	Inhibition [15] [%]	IC80 [16] [µM]	IC50 [17] [µM]
O=C1/C(=C/c2cccc(Cl)c2)CCCc2ccccc21	9.44	8.2	66	16.6	47	23.8	52.3	11.2	85.2								
O=C1CCCCC/C1=C\c1cccc(Cl)c1	40.5	25.7	186	41.7	136	88.6	144	34.5	227								
O=C1CCCCC/C1=C\c1ccccc1	110	> 50	186	91.2	136	215	261	34.5	227								
Cc1c2oc3c(C)ccc(C(=O)N[C@@H]4C(=O)N[C@H](C(C)C)C(=O)N5CCC[C@H]5C(=O)N(C)CC(=O)N(C)[C@@H](C(C)C)C(=O)O[C@@H]4C)c3nc-2c(C(=O)N[C@@H]2C(=O)N[C@H](C(C)C)C(=O)N3CCC[C@H]3C(=O)N(C)CC(=O)N(C)[C@@H](C(C)C)C(=O)O[C@@H]2C)c(N)c1=O [DACTINOMYCIN] (I: T[dV]P[Sar][NMeV] / II: T[dV]P[Sar][NMeV]; ester I:1-I:C, II:1-II:C; linker I:N-II:N via Actinocin(1to9))										0.0072	63.2	51.8	0.0045				
Cc1cccc(/C=C2\CCCCCC2=O)c1	170	29.8	186	81.3	136	228	263	34.5	227								
O=C1/C(=C/c2ccc([N+](=O)[O-])cc2)CCCc2ccccc21	> 500	10.9	66	89.1	47	> 500	> 500	11.2	85.2								
O=C1CCCCC/C1=C\c1ccc(F)cc1	198	> 50	186	83.2	136	250	291	34.5	227								
O=C1/C(=C/c2cccc(Br)c2)CCc2ccccc21	8.79	16.6	158	11.8	115	21.2	158	20.9	135								
O=C1CCCCC/C1=C\c1cccc(F)c1	224	> 50	186	67.6	136	482	382	34.5	227								
N[C@@H](Cc1ccc(N(CCCl)CCCl)cc1)C(=O)O				25.7						3.52	85.1	30.5	2.2				
O=C1CCCCC/C1=C\c1ccc([N+](=O)[O-])cc1	36.3	25.2	186	30.2	136	39.6	104	34.5	227								
Cc1ccc(/C=C2\CCCc3ccccc3C2=O)cc1	11.4	11.8	66	11.2	47	21.3	25	11.2	85.2	23.3	84.2	46.3	14.6				
COc1ccc(/C=C2\CCCc3ccccc3C2=O)cc1	0.35	1.6	66	0.269	47	0.47	0.34	11.2	85.2					92.3	19.5	5.6	3.5
CN(C)c1ccc(/C=C2\CCCc3ccccc3C2=O)cc1			66	1.41	47			11.2	85.2								
C[C@@H]1C[C@@H]([C@H](O)CC2CC(=O)NC(=O)C2)C(=O)[C@@H](C)C1 [CYCLOHEXIMIDE]										1.54	93.3	71.9	0.93				
COc1cccc(/C=C2\CCCCCC2=O)c1	128	> 50	186	85.1	136	170	283	34.5	227								

Compound	IC50 [1] [µM]	IC50 [2] [µM]	AP [3] [µM]	MG MID [4] [µM]	AP [5] [µM]	IC50 [6] [µM]	IC50 [7] [µM]	AP [8] [µM]	AP [9] [µM]	IC80 [10] [µM]	Inhibition [11] [%]	Inhibition [12] [%]	IC50 [13] [µM]	Inhibition [14] [%]	Inhibition [15] [%]	IC80 [16] [µM]	IC50 [17] [µM]
O=C1CCCCC/C1=C\c1cccc([N+](=O)[O-])c1	30.1	23.6	186	30.2	136	39.2	162	34.5	227								
COc1cccc(/C=C2\CCCc3ccccc3C2=O)c1	9.5	13.9	66	15.9	47	> 100	56.3	11.2	85.2								
Cc1ccc(/C=C2\CCCCCC2=O)cc1	> 500	> 50	186	83.2	136	> 500	> 500	34.5	227								
O=C1/C(=C/c2cccc(F)c2)CCCc2ccccc21	11.2	10.9	66	16.2	47	28.3	134	11.2	85.2								
O=C1/C(=C/c2cccc([N+](=O)[O-])c2)CCCc2ccccc21	7.72	15.8	66	10.2	47	8.82	48.8	11.2	85.2								
O=C1/C(=C/c2cccc(Br)c2)Cc2ccccc21	32.4	21	267	46.7	155	173	43.3	42.9	127								
O=C1/C(=C/c2ccccc2)CCCc2ccccc21	28.9	12.7	66	18.6	47	42.7	106	11.2	85.2								
O=C1/C(=C/c2ccc(Cl)cc2)CCCc2ccccc21	15.1	9.5	66	17	47	33	51.8	11.2	85.2								
O=C1CCCCC/C1=C\c1ccc(Cl)cc1	43.5	19.1	186	33.1	136	52.6	83	34.5	227								
COc1ccc(/C=C2\CCCCCC2=O)cc1	194	> 50	186	100	136	250	306	34.5	227								
Cc1cccc(/C=C2\CCCc3ccccc3C2=O)c1	15.8	19.9	66	20	47	34.6	54.4	11.2	85.2								
CN(C)c1ccc(/C=C2\CCCCCC2=O)cc1	45.1	18.8	186	85.1	136	57.4	79.1	34.5	227								
O=C1/C(=C/c2cccc([N+](=O)[O-])c2)Cc2ccccc21	222	> 50	267	91.2	155	> 500	256	42.9	127								
O=C1/C(=C/c2ccc(Cl)cc2)CCc2ccccc21	48.2	20.9	158		115	> 500	69.1	20.9	135								
O=C1/C(=C/c2ccc([N+](=O)[O-])cc2)CCc2ccccc21	> 500	> 50	158		115	> 500	> 500	20.9	135								
